Test results taken from ChEMBL document CHEMBL1141852, “Two auronols from Pseudolarix amabilis” (1999).
≈ marks a conversion by molar mass, not a printed value. Calls of active or inactive are those of the source. The calls are words filed in the database; no cut-off is given here.

Assays:
[1] = test system: Trichophyton mentagrophytes; experiment: Antimicrobial activity against Trichophyton mentagrophytes; assay type: functional
Outline: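 Microdilution in 96-well plates. The Trichophyton mentagrophytes inoculum was spores scraped from fungal growth into Mycophil broth. Pure compounds were tested at final 50 down to 0.20 µg/mL in twofold steps. Incubation was at 30 or 37 °C. MIC was taken as the lowest concentration inhibiting at least 80% of growth.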

[2] = test system: Candida albicans; experiment: Antimicrobial activity against Candida albicans; assay type: functional
Outline: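 Broth microdilution in 96-well plates. Inoculum was a 24 h Candida albicans culture diluted in Sabouraud dextrose broth. Incubation was at 30 or 37 °C. MIC was taken as the lowest concentration giving at least 80% growth inhibition.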

With COC(=O)C1=CC[C@@]23CC[C@@H]([C@@](C)(/C=C/C=C(\C)C(=O)O[C@@H]4O[C@H](CO)[C@@H](O)[C@H](O)[C@H]4O)OC2=O)[C@@]3(OC(C)=O)CC1 the Activity [1] was “inactive” and the Activity [2] was “inactive”.
With COc1c(O)cc(CC2(O)Oc3cc(O)cc(O)c3C2=O)cc1O (configuration not stated) the Activity [1] was “inactive” and the Activity [2] was “inactive”.
For CC(=O)O[C@]12CCC(C)=CC[C@]13CC[C@H]2[C@@](C)(/C=C/C=C(\C)C(=O)O[C@@H]1O[C@H](CO)[C@@H](O)[C@H](O)[C@H]1O)OC3=O, the Activity [1] was “inactive” and the Activity [2] was “inactive”.
COC(=O)C1=CC[C@@]23CC[C@@H]([C@@](C)(/C=C/C=C(\C)C(=O)O)OC2=O)[C@@]3(O)CC1 was tested, and the Activity [1] was “inactive” and the Activity [2] was “inactive”.
COC(=O)C1=CC[C@@]23CC[C@@H]([C@@](C)(/C=C/C=C(\C)C(=O)O)OC2=O)[C@@]3(OC(C)=O)CC1 [PSEUDOLARIC ACID B] showed an MFC [2] of 6.25 µg/mL (≈ 14.5 µM) and an MIC [2] of 3.12 µg/mL (≈ 7.23 µM).
C[C@@H]1[C@H](O)[C@@H](C)/C=C/C=C/C=C/C=C/C=C/C=C/C=C/[C@H](O[C@@H]2O[C@H](C)[C@@H](O)[C@H](N)[C@@H]2O)C[C@@H]2O[C@](O)(C[C@@H](O)C[C@@H](O)[C@H](O)CC[C@@H](O)C[C@@H](O)CC(=O)O[C@H]1C)C[C@H](O)[C@H]2C(=O)O [AMPHOTERICIN B] was tested, and the Activity [1] was “inactive” and the MFC [2] was 0.39 µg/mL (≈ 0.422 µM).
O=c1c(O)c(-c2cc(O)c(O)c(O)c2)oc2cc(O)cc(O)c12 [MYRICETIN] showed an MIC [1] of 50 µg/mL (≈ 157 µM).
For C/C(=C\C=C\[C@@]1(C)OC(=O)[C@]23CC=C(C(=O)O)CC[C@]2(O)[C@H]1CC3)C(=O)O, the Activity [1] was “inactive” and the Activity [2] was “inactive”.
For O=C1c2c(O)cc(O)cc2OC1(O)Cc1cc(O)c(O)c(O)c1 (configuration not stated), the Activity [1] was “inactive” and the Activity [2] was “inactive”.
